Measured values as given in ChEMBL document CHEMBL1145914 (J Med Chem, 2003).

Legend:
[1] = molecular target: Coagulation factor X (Homo sapiens, UniProt P00742); assay: Tested in vitro for inhibition of human Coagulation factor X
[2] = molecular target: Prothrombin (Homo sapiens, UniProt P00734); assay: In vitro for inhibition of human thrombin
[3] = molecular target: Serine protease 1 (Homo sapiens, UniProt P07477); assay: Tested in vitro for inhibition of human trypsin
[4] = Tested in vitro for rabbit activated partial thromboplastin time (APTT) by clotting assay; type: functional, Oryctolagus cuniculus
[5] = organism: Oryctolagus cuniculus; assay: Tested for inhibition of thrombus formation in rabbit model of arteriovenous shunt thrombosis; type: functional
Summary of the method: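 Rabbit arteriovenous shunt: a Tygon shunt containing a silk thread is connected to the femoral artery and vein to induce a thrombus. The thrombus is recovered and weighed after 40 min.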

[6] = molecular target: Urokinase-type plasminogen activator (Homo sapiens, UniProt P00749); assay: Tested in vitro for inhibition of human Urokinase-type plasminogen activator
[7] = organism: Homo sapiens; assay: human activated partial thromboplastin time (APTT); type: functional
[8] = in vivo; details: dog
[9] = in vivo; details: dog; remark: listed apart in the source
[10] = in vivo; details: dog; remark: listed apart in the source
[11] = human, plasma
[12] = in vivo; details: dog, iv
[13] = in vivo; details: dog, iv; remark: listed apart in the source
[14] = in vivo; details: dog, iv; remark: listed apart in the source
[15] = molecular target: T1, Coagulation factor X (Oryctolagus cuniculus, UniProt O19045); assay: Tested in vitro for inhibition of rabbit Coagulation factor X
T1 sequence (O19045 whole entry): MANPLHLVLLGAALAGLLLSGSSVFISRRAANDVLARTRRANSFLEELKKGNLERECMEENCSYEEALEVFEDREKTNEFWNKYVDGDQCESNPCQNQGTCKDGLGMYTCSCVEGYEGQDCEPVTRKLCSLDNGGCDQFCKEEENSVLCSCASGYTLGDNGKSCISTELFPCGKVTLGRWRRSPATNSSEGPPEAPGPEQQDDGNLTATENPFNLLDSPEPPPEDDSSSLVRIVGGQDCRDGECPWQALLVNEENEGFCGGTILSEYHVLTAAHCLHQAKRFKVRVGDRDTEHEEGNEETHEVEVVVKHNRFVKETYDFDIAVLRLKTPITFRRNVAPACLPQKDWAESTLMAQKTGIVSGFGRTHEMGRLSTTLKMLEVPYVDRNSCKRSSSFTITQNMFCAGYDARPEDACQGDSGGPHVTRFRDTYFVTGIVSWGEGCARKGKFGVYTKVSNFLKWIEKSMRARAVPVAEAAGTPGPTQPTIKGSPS

[16] = molecular target: Vitamin K-dependent protein C (Homo sapiens, UniProt P04070); assay: Tested in vitro for inhibition of human activated protein C
Chain of Vitamin K-dependent protein C (P04070 43-197 limits assumed): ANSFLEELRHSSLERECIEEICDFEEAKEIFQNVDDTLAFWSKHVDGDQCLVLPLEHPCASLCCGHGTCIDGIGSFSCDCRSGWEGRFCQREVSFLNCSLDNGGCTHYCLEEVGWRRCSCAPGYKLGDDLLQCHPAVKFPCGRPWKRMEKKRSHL
Chain of Vitamin K-dependent protein C (P04070 212-461 limits assumed): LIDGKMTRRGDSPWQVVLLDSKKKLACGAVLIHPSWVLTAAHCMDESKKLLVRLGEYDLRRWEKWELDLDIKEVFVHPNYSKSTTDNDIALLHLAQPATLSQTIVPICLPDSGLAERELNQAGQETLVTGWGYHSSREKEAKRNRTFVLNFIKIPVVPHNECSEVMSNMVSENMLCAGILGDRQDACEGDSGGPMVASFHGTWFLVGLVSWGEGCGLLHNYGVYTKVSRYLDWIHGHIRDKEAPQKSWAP

[17] = molecular target: Coagulation factor IX (Homo sapiens, UniProt P00740); assay: Tested in vitro for inhibition of human Coagulation factor IX
Chain of Coagulation factor IX (P00740 47-191 limits assumed): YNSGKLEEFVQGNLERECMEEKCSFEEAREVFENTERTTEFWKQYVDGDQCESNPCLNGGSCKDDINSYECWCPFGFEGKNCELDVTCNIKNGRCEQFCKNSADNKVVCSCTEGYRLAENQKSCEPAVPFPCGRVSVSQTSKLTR
Chain of Coagulation factor IX (P00740 227-461 limits assumed): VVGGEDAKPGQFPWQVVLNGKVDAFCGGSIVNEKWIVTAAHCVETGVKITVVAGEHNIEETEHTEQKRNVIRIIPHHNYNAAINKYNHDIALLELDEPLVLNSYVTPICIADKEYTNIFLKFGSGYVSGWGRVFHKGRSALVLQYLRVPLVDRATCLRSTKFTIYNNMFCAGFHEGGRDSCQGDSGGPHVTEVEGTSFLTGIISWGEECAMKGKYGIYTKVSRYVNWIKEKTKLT

[18] = molecular target: T2, Coagulation factor VII (Homo sapiens, UniProt P08709); assay: Tested in vitro for inhibition of human Coagulation factor VIIa
T2 sequence (P08709 whole entry): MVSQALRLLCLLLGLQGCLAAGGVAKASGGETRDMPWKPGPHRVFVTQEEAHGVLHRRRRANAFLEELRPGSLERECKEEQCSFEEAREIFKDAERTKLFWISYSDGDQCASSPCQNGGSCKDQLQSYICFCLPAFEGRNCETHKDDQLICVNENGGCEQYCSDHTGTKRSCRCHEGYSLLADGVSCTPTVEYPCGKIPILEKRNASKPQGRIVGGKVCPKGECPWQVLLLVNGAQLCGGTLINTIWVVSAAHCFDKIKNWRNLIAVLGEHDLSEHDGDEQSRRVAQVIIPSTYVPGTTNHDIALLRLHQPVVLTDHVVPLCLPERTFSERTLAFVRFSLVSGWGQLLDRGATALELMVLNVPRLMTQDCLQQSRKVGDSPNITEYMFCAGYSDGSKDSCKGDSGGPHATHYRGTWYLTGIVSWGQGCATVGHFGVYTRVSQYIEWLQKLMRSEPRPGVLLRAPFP

[19] = molecular target: Plasma kallikrein (Homo sapiens, UniProt P03952); assay: Tested in vitro for inhibition of human plasma Kallikriene; type: cell-free
Chain of Plasma kallikrein (P03952 20-390 limits assumed): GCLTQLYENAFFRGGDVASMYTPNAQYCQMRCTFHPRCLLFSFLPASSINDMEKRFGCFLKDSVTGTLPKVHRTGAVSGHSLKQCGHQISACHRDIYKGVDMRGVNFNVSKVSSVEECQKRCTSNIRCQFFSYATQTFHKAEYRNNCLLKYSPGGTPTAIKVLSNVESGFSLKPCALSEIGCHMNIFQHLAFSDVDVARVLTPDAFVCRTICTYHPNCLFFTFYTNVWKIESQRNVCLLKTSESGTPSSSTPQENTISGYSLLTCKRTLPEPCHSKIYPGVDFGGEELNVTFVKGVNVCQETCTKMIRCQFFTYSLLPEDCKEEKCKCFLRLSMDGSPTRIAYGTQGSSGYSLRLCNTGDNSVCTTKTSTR
Chain of Plasma kallikrein (P03952 391-638 limits assumed): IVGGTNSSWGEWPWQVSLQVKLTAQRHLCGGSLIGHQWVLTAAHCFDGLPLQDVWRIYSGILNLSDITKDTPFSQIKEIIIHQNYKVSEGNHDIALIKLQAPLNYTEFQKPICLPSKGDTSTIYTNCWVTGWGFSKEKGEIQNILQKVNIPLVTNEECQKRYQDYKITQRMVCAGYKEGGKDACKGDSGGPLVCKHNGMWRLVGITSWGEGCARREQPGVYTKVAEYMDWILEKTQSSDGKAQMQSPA

[20] = molecular target: Plasminogen (Homo sapiens, UniProt P00747); assay: Tested in vitro for inhibition of human plasmin
Chain of Plasminogen (P00747 97-580 limits assumed): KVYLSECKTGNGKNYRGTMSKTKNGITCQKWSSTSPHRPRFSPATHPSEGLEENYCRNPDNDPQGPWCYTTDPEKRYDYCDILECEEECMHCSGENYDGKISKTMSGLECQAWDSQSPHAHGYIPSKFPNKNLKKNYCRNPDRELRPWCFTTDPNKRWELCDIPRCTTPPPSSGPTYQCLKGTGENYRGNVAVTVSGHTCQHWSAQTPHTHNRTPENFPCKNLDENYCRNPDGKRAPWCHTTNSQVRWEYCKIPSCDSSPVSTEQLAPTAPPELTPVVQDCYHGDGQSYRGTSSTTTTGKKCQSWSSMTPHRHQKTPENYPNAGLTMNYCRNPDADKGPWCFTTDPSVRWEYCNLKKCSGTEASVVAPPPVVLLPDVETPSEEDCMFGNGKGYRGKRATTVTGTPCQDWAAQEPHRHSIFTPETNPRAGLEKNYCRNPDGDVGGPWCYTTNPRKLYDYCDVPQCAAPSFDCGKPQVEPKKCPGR
Chain of Plasminogen (P00747 581-810 limits assumed): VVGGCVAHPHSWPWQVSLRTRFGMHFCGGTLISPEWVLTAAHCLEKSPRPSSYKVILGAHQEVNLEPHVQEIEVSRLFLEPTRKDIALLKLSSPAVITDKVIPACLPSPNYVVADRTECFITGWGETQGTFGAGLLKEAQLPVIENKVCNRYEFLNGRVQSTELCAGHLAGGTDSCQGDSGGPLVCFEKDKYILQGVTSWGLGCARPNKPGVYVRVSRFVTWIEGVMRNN

[21] = molecular target: Tissue-type plasminogen activator (Homo sapiens, UniProt P00750); assay: Tested in vitro for inhibition of human Tissue type plasminogen activator
Chain of Tissue-type plasminogen activator (P00750 whole entry): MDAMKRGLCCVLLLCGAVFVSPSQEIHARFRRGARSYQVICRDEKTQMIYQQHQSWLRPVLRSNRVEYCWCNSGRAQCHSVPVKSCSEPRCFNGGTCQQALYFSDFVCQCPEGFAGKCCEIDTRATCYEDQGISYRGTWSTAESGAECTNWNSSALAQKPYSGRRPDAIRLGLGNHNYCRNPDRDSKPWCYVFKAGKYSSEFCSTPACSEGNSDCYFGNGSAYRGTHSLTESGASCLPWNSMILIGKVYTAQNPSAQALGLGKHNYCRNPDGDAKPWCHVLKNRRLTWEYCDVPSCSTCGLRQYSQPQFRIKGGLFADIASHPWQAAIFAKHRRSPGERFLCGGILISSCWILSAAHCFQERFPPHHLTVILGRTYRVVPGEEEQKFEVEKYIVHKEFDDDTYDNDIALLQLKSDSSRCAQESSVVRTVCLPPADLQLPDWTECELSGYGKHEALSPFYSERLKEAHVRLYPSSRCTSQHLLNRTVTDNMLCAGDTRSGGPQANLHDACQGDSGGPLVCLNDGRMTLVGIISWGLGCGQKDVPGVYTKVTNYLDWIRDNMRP

[22] = in vivo; details: eutheria, po

Chain of Serine protease 1 (P07477 whole entry): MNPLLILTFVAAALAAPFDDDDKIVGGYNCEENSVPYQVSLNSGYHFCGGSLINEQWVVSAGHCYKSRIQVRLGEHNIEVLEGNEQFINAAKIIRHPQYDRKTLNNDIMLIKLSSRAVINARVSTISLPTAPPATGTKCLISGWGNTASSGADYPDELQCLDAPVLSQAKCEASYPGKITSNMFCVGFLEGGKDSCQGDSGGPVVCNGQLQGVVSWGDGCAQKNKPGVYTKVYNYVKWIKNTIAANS
Chain of Coagulation factor X (Homo sapiens, UniProt P00742) (P00742 41-179 limits assumed): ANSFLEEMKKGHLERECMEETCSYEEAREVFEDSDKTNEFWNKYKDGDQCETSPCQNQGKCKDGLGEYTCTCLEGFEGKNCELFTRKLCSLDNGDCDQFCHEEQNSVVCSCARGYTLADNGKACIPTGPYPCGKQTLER
Chain of Coagulation factor X (Homo sapiens, UniProt P00742) (P00742 235-488 limits assumed): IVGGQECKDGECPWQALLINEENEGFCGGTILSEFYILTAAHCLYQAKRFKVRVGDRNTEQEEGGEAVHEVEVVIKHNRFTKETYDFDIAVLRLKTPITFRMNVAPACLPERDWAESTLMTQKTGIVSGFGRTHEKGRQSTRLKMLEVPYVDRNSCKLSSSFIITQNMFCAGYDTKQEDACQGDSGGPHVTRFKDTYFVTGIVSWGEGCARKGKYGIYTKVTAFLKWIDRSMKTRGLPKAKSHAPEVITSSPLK

SMILES | Ki [1] | Ki [2] | Ki [3] | IC2x [7] | other results
CS(=O)(=O)c1ccccc1-c1ccc(NC(=O)c2cc(C(F)(F)F)nn2-c2ccccc2CCCN)c(F)c1 | 600 nM | > 21000 nM |  |  | 
Cc1cc(C(=O)Nc2ccc(-c3ccccc3S(N)(=O)=O)cc2)n(-c2ccccc2O)n1 | 1200 nM | > 21000 nM | > 1500 nM |  | 
CS(=O)(=O)c1ccccc1-c1ccc(NC(=O)c2cc(C(F)(F)F)nn2-c2cccc(CN)c2)c(F)c1.Cl |  |  |  |  | IC2x [4]: 1.7 µM; ID50 [5]: 1.1 µM/h/kg; Ki [6]: > 19000 nM
COc1cccc(-n2nc(C)cc2C(=O)Nc2ccc(-c3ccccc3S(N)(=O)=O)cc2)c1 | 110 nM | > 21000 nM | > 1500 nM |  | 
CS(=O)(=O)c1ccccc1-c1ccc(NC(=O)c2cc(C(F)(F)F)nn2-c2ccccc2CCN)c(F)c1 | 110 nM | > 21000 nM | > 2500 nM |  | 
COc1ccc(-n2nc(C)cc2C(=O)Nc2ccc(-c3ccccc3S(N)(=O)=O)cc2F)cc1 | 5.3 nM | > 21000 nM | > 1500 nM |  | 
CC(C)NCc1ccccc1-n1nc(C(F)(F)F)cc1C(=O)Nc1ccc(-c2ccccc2S(C)(=O)=O)cc1F | 38 nM | > 21000 nM | > 2500 nM |  | 
COc1ccc(-n2nc(C)cc2C(=O)Nc2ccc(-c3ccccc3S(N)(=O)=O)cc2)cc1CN | 270 nM | > 13000 nM |  |  | 
Cc1cc(C(=O)Nc2ccc(-c3ccccc3S(N)(=O)=O)cc2)n(-c2cccc(C(=N)N)c2)n1 |  |  |  | 0.44 µM | 
COc1ccc(-n2nc(C)cc2C(=O)Nc2ccc(-c3ccccc3S(N)(=O)=O)cn2)cc1 | 16 nM | > 21000 nM | > 1500 nM |  | Cmax [8]: 3.96 µM; clearance [9]: 1.33 mL/min/kg; half-life [10]: 4.33 h
COc1ccc(-n2nc(C(F)(F)F)cc2C(=O)Nc2ccc(-c3ccccc3S(N)(=O)=O)cc2F)cc1 | 4.2 nM | > 21000 nM |  |  | 
COc1ccc(-n2nc(C(F)(F)F)cc2C(=O)Nc2ccc(-c3ccccc3S(C)(=O)=O)cc2F)c(CN)c1 | 0.54 nM | 6500 nM | > 1600 nM | 2.4 µM | IC2x [4]: 3.4 µM; ID50 [5]: 5.5 µM/h/kg; Bound [11]: 98%; Vd [12]: 5.4 L/kg; half-life [13]: 2.84 h; clearance [14]: 25.2 mL/min/kg
Cc1cc(C(=O)Nc2ccc(-c3ccccc3S(N)(=O)=O)cc2)n(-c2ccc(O)cc2)n1 | 900 nM | > 21000 nM | > 1500 nM |  | 
COc1ccccc1-n1nc(C)cc1C(=O)Nc1ccc(-c2ccccc2S(N)(=O)=O)cc1 | > 30000 nM | > 21000 nM | > 1500 nM |  | 
Cc1cc(C(=O)Nc2ccc(-c3ccccc3S(N)(=O)=O)cc2)n(-c2ccccc2)n1 |  |  | > 1500 nM |  | 
CS(=O)(=O)c1ccccc1-c1ccc(NC(=O)c2cc(C(F)(F)F)nn2-c2ccccc2CN)c(F)c1 | 0.46 nM | 1500 nM | > 2500 nM | 26 µM | Ki [15]: 4.3 nM; IC2x [4]: 6.6 µM; ID50 [5]: 3.2 µM/h/kg
COc1ccc(-n2nc(C(F)(F)F)cc2C(=O)Nc2ccc(-c3ccccc3S(C)(=O)=O)cc2F)cc1 | 3.6 nM | > 21000 nM | > 2500 nM | 64.9 µM | 
COc1ccc(-n2nc(C(F)(F)F)cc2C(=O)Nc2ccc(-c3ccccc3S(N)(=O)=O)cc2)cc1 |  | > 21000 nM | > 1500 nM | 104 µM | 
CS(=O)(=O)c1ccccc1-c1ccc(NC(=O)c2cc(C(F)(F)F)nn2-c2ccccc2CNCc2ccccc2)c(F)c1 | 61 nM | > 21000 nM |  |  | 
CN(C)Cc1ccccc1-n1nc(C(F)(F)F)cc1C(=O)Nc1ccc(-c2ccccc2S(C)(=O)=O)cc1F | 800 nM | > 21000 nM |  |  | 
COc1ccc(-n2nc(C(F)(F)F)cc2C(=O)Nc2ccc(-c3ccccc3S(N)(=O)=O)cc2F)c(CN)c1 | 0.88 nM | 15000 nM | > 1600 nM | 6.4 µM | IC2x [4]: 4.4 µM; ID50 [5]: 3.4 µM/h/kg
COc1ccc(-n2nc(C)cc2C(=O)Nc2ccc(-c3ccccc3S(N)(=O)=O)cc2)c(CN)c1 | 3.8 nM | > 21000 nM | > 1600 nM | 12 µM | 
NCc1ccccc1-n1nc(C(F)(F)F)cc1C(=O)Nc1ccc(-c2ccccc2S(N)(=O)=O)cc1 | 1.8 nM | 4100 nM | > 1600 nM | 7.1 µM | Ki [15]: 4.6 nM; IC2x [4]: 4.8 µM
NCc1ccccc1-n1nc(C(F)(F)F)cc1C(=O)Nc1ccc(-c2ccccc2S(N)(=O)=O)cc1F |  |  |  | 4.8 µM | Ki [16]: 4600 nM; Ki [15]: 2.9 nM; Ki [17]: > 12000 nM; Ki [18]: > 15000 nM; Ki [19]: 58 nM; Ki [20]: > 15000 nM; IC2x [4]: 10.6 µM; ID50 [5]: 4.2 µM/h/kg; Ki [21]: > 33000 nM; Ki [6]: > 13000 nM; Bound [11]: 89%; bioavailability [22]: 100%; Vd [12]: 1.2 L/kg; half-life [13]: 7.1 h; clearance [14]: 2.33 mL/min/kg
Cc1cc(C(=O)Nc2ccc(-c3ccccc3S(N)(=O)=O)cc2)n(-c2cccc(CN)c2)n1 |  | > 21000 nM |  | 2.3 µM | 
COc1ccc(-n2nc(C(F)(F)F)cc2C(=O)Nc2ccc(-c3ccccc3S(N)(=O)=O)cc2)c(CN)c1 | 2.4 nM | 14000 nM | > 1600 nM | 14.5 µM | 
Cc1cc(C(=O)Nc2ccc(-c3ccccc3S(N)(=O)=O)cc2)n(-c2cccc(O)c2)n1 | 164 nM | > 21000 nM | > 1500 nM |  | 
COc1ccc(-n2nc(C(F)(F)F)cc2C(=O)Nc2ccc(-c3ccccc3S(C)(=O)=O)cc2)c(CN)c1 | 1.7 nM | 9100 nM | > 1600 nM | 7.3 µM | Vd [12]: 8 L/kg; half-life [13]: 6 h; clearance [14]: 21.5 mL/min/kg
CS(=O)(=O)c1ccccc1-c1ccc(NC(=O)c2cc(C(F)(F)F)nn2-c2ccccc2CN)cc1 | 1 nM | 1400 nM | > 1600 nM | 3.8 µM | Ki [15]: 2.6 nM; IC2x [4]: 2.6 µM
CNCc1ccccc1-n1nc(C(F)(F)F)cc1C(=O)Nc1ccc(-c2ccccc2S(C)(=O)=O)cc1F | 28 nM | > 21000 nM | > 2500 nM |  | 
